Test system: MS2 coat protein
Assay: apparent Kd, MS2 coat protein; higher = weaker binding; RNA-MaP array; FMN 200 µM where present
Summary of the method: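 Designs were transcribed by stalled E. coli RNA polymerase on Illumina sequencing-chip clusters. They were titrated with SNAP-549-labelled MS2 coat protein from 0.7 or 1.5 nM, doubling to 3 µM, without and then with constant ligand. Buffer: 100 mM Tris-HCl pH 7.5, 80 mM KCl, 4 mM MgCl2, BSA, DTT, yeast tRNA, Tween-20. Green signal was normalised to red-channel RNA signal and control-cluster median Fmax. Apparent Kd is the median of filtered per-cluster binding-curve fits.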

[1] = designed as: ON switch for flavin mononucleotide, no ligand
[2] = ligand present: flavin mononucleotide, designed as: ON switch for flavin mononucleotide
[3] = designed as: OFF switch for flavin mononucleotide, no ligand
[4] = ligand present: flavin mononucleotide, designed as: OFF switch for flavin mononucleotide

Sequence | apparent Kd [1] [µM] | apparent Kd [2] [µM] | apparent Kd [3] [µM] | apparent Kd [4] [µM]
CCCUGAGACUGGUUAAUUGGCUGAUAGGAUAUCCUCGGACAUGAGGAUCACCCAUGUUAACUAUUGGAGAAGGGUCAGCGAAAG | 0.445 | 0.181 | – | –
GGAGAUUACUCAGGAUAUCGCUAGACCUACAUGAGGAUCACCCAUGUGGGUGACGCGGUGGGCUACGAGAAGGGAGAAGUGCCC | – | – | 0.0089 | 0.00853
GAUCUGACAGGAUAUACAUGAGGAUCACCCAUGUACGAGCUAGCGAAAGCUAGCUCAGGUAGAAGGGUCAGAUC | – | – | 0.0123 | 0.0164
GUAUAUACGUGGUACAUGAGGAUCACCCAUGUGUCUUUACAUGAGGAUAUGGAUUCUAAUUGGAUCCAGAAGGCAUGUAUAUAC | 0.0731 | 0.027 | – | –
UUGGACCUCGUAGGAUAUGUAGGAUAUUCCUACAUGAGGAUCACCCAUGUUGACAUGGAAGAAGGACAGAAGGACGAUGUCCAU | 0.311 | 0.00532 | – | –
UAUUGAUAAUAUUUUAACAUGAGGAUCACCCAUGUCGCUCGACAGGAUAUAUUUUAUUUGUUUAAGUAGAAGGGUCGCAGAUUU | 0.117 | 0.103 | – | –
CUAUGGCAAGGAUAUCUUGGCUAGAACAUGAGGAUCACCCAUGUCUACUGUACUAAUAUCGGAGAAGGUGCUAGAA | – | – | 0.0276 | 0.0191
GCACUUAGAGAUGAACCGUUACUAACAUGAGGAUCACCCAUGUAGGAUAUGCUAAUAGUAUUGAAGCAGAAGGACACUAAGUGC | – | – | 0.00525 | 0.00651
GCUGCGCGAGGAUAUGCGGUUCGGGCGGUGGCCGCUGGCGGACAUGAGGAUCACCCAUGUAGAAGGCGUGCGGG | – | – | 0.0225 | 0.0232
CCUGCACAUGAGGAUCACCCAUGUCAGGAUAUCUCGCCGUGAAGAGCAACACGGUAUUAGAGAAGGGACACGGG | – | – | 0.0251 | 0.0233
ACAUGAUAUGUAGGAUAUCACAACAUGAGUUUUAAAAUUGUAAUUUAGGAUUGAGAAGGACAUUUACAUGAGGAUCACCCAUGU | – | – | 0.0186 | 0.0147
UAAUCGUUGCAGAAGGUUAUUAUUUUAUCGUGUCUCUUAACAUGAGGAUCACCCAUGUUUUUGAUGAAGGAUAUGCAACGGUAG | – | – | 0.00754 | 0.00709
AAUAUAAGAGCUGGUAACUCAAGAACAUGAGGAUCACCCAUGUAGGAUAUCAGCACGAUAAGUGCUGAGAAGGACAUCCAGCUC | – | – | 0.0153 | 0.019
AAAAGAAUAAAAGGAUAUAGGAAAGGAAGUGUACUAGAAGGUUUGUUAACAUGAGGAUCACCCAUGUGCUCAGACACAGGGUGC | – | – | 0.124 | 0.167
GUCAGACGAGGAUAUAGAUUUGAUAACAUGAGGAUCACCCAUGUGAUCGAUAGAUCAGAUUUAGAAGGCGUCUGAC | – | – | 0.411 | 0.458
UUCAUGUGAGGAUAUAGUACUCUUUCUAUUAUUUUUGAGUAUUAGAAGGCACAUGAGGAUCACCCAUGUAGUAC | – | – | 0.0897 | 0.0188
GGGCCGUAGUAGAAGGGAUAUACGUUAGGUAUAUCAGGAUAUACAUGAGGAUCACCCAUGUUCUAACAGUGAUAGUCCUCCCUA | – | – | 0.0198 | 0.0554
AUGCAACAUGAGGAUCACCCAUGUGAGGAUAUCGUAUAAUACUGUUGAAAUAUUUAGACGAGAAGGCACACCGU | – | – | 0.0297 | 0.0473
UCAUGAAGGGCAGGAUAUGGACAUGAGGAUCACCCAUGUACAUGGGAUUAUAUACUAAAUUAAUACUAGAAGGGUUACAUAAAU | – | – | 0.0479 | 0.0231
CUGCUCCGUGUAGGAUAUGCAUACAACCAAUAUGCAGAAGGACAUGAGGAUCACCCAUGUAUGUUAUUAUCACGUGAAGCGUCC | – | – | 0.0226 | 0.0429
UUAAAUCAUGUAGGAUAUGCAUGGCGAAGCUACGCAGAAGGACAUGAGGAUCACCCAUGUGCUAGCUACCGAGUACGGUGGCAA | – | – | 0.0649 | 0.251
GACUGGCAGCUAGGAUAUGGGCGAUCACAUGAGGAUCACCCAUGUCAACAUCAAAACAAGAUUAACCAGAAGGAGCCGCGGGCU | 0.0173 | 0.0497 | – | –
GCGGCCAACGUAGGAUAUCUUCAGCCACAGCACAUUGCUGUACAUGAGGAUCACCCAUGUCCUGGAGAGAAGGACGGACGGCAG | 0.0377 | 0.00873 | – | –
UUAAAUCGAAACAUGAGGAUCACCCAUGUGUUGUAAUUAAUAUAGGAUAUGUGUAUACUUUUAUGACAGAAGGAUGAUAAUACU | 0.0215 | 0.0144 | – | –
GAAGCAUGCAUUAACAUGAGGAUCACCCAUGUGAAAACACGUGAGGAUAUUGAUCUGAAGAAGAUCGAGAAGGCACCGUGCUAA | 0.0141 | 0.00911 | – | –
AUACUCAUGUAAGGAUAUGCAGCCGUCUCGGCUGCAGAAGGUACUAUAAUACAUGAGGAUCACCCAUGUCUCUCGCAUUGCGAG | 0.562 | 0.0937 | – | –
UUACAGCAAGGAUAUACGGGCUGUGCUUUUCAUUUCUUACAACAUGAGGAUCACCCAUGUAGAAGGUGCAACAU | – | – | 0.0326 | 0.0737
ACUAGAUGAGGAUAUGCAUGUUUUCGUGUUCUUCUAGAUUAACAUGAGGAUCACCCAUGUAGAAGGCGUCAUUU | – | – | 0.081 | 0.118

Sequence | apparent Kd [1] [µM] | apparent Kd [2] [µM] | apparent Kd [3] [µM] | apparent Kd [4] [µM]
CGCAAGUCAGGAUAUUCGACUGGUAAAUCAGUGGAUCAGUAGGAGAAGGGACAUGAGGAUCACCCAUGUAUGUA | – | – | 0.0432 | 0.0512
UUUGAUUAAGUGAGGAUAUACUGUUUGUAUUGAUUGUAGAAGGUACAUGAGGAUCACCCAUGUUUAGUAUUUAU | – | – | 0.0205 | 0.02
GGGUUGGGAGGAUAUCCAAUAUAUGACAUGAGGAUCACCCAUGUUUCCACUCGUACCUCCGGAGAAGGCCCUUCCC | – | – | 0.0193 | 0.02
GCUGAAAGUACAGGAUAUGAGAUAUAUGAUCACUCAGAAGGGUACCGGGACAUGAGGAUCACCCAUGUACUCUCAGCGAAAAUA | 0.165 | 0.553 | – | –
GUAGCAUAUGAUUUACAUGAGGAUCACCCAUGUAUCUUGGGUAAGGAUAUUGAUGUUAUGUUAAUCAAGAAGGUACUAUGCUAC | 0.0505 | 0.00866 | – | –
CUGUUACGUGUAGGAUAUGCAUAUUCCCAUUAUGCAGAAGGACAUGAGGAUCACCCAUGUAUGUUAUUAUCAUGUGUUACAUGC | – | – | 0.0346 | 0.153
CACCGACCCUAUGUGUUCUAGACAUGAGGAUCACCCAUGUAUAGAAGGGUCUUCGCGAAACGCAGACAGGAUAUGUACAGGAGU | – | – | 0.00658 | 0.00989
ACAUGAGGAUCACCCAUGUAUUACAUGGUUAAGUUUAUUAACAGAAGGCGAAAUUACCACUUUUUCGAGGAUAUGUAUUCUAUU | – | – | 0.0357 | 0.0607
CCCUACGUUUCGUAGCAGUGUCAUCGAGAAGGCCCUGACAUGAGGAUCACCCAUGUUGUUACAUGGGAGGAUAUCGAUGAUCCC | 0.0186 | 0.00547 | – | –
UUGGACGUCGUAGGAUAUGUAGGAUAUUCCUACAUGAGGAUCACCCAUGUUGACAUGGAAGAAGGAAAGAAGGACGAUGUCCAU | 0.496 | 0.303 | – | –
GCUUGUAGAGGAUAUACGAGGGCCCGAGCGGAUAACACCGCACAUGAGGAUCACCCAUGUAGAAGGCUACCACC | – | – | 0.0253 | 0.284
CCGCAUAUGGAGGAUAUCGUAUCGGAAACGAUACGAGAAGGCUAAACAUGAGGAUCACCCAUGUUCCUUAACGG | – | – | 0.0181 | 0.0181
AGAAAGAAGCAAGGAUAUUGUAAAAUUAAUGUACAAGAAGGUGCUGUUUAUGUCUCUUAACAUGAGGAUCACCCAUGUAUUGGU | 0.0686 | 0.0459 | – | –
UUUACAUGAGGAUCACCCAUGUUUUGAAAGAUUAGUUUUGGUGAGGAUAUACAUGAUAAAGAAUUGUAGAAGGCACUGGGUACA | 0.0454 | 0.0286 | – | –
UUGUUUAGAAAUUAACAUGAGGAUCACCCAUGUAUUGGAUCAGAGGAUAUGCAUGUUUGAUUGUAGCAGAAGGCUGAUUGUUGA | 0.0506 | 0.0451 | – | –
AUUUUGUGAGGAUAUUAGUUUUAUGAUUGGAGGAGUUUGGCUGAGAAGGCACAUGAGGAUCACCCAUGUAAAUC | – | – | 0.0353 | 0.0411
GGGCCGCUACGCCGGCUCCACGCACAGGAUAUGCAGUUACAUGAGGAUCACCCAUGUGGCCAUGUGCAGAAGGGUGAUUCGCGA | 0.0787 | 0.0461 | – | –
AUACUCAAUGAAGGAUAUCUCAGCAUAAACCUGAGAGAAGGUCAUUGUUACAUGAGGAUCACCCAUGUUGUAGUUAAUGGGUAA | – | – | 0.504 | 0.573
AAGAAGAACGUAGGAUAUCAAUGAGGAUCACCCUGAGAAGGACGUGAGGACAUGAGGAUCACCCAUGUGGAUCACCCAUGUCAU | – | – | 0.168 | 0.13
GAGUAGUUGAUAGGAUAUUGAUUGUUAUAGGAUCAAGAAGGAUCUAACAUGAGGAUCACCCAUGUAGGACUAUUCCUGUGUAUC | 0.0221 | 0.0192 | – | –
UAAUUAAGUGUGAGGAUAUGCUGGUCCUUGGAUCAGCAGAAGGCACAUGAGGAUCACCCAUGUAAUUUAUAUAU | – | – | 0.0982 | 0.485
UUUAUGUCAGGAUAUGAUUAGAUCUACUUUUGUAGAUCUAAUCAGAAGGGACAUGAGGAUCACCCAUGUAGUUU | – | – | 0.126 | 0.236
AGUCAUACAGGAUAUACAUGAGGAUCACCCAUGUUUAUCCUAAAAUAAAAAACCUCAUGUAGAAGGGUAUGACA | – | – | 0.0194 | 0.0135
GGAUGACAAAGUCAUCCAUUACGAACAUGAGGAUCACCCAUGUAGGAUAUGCUACUCAAAGAGUAGCAGAAGGACAUGUGUCUU | – | – | 0.0312 | 0.149
UAGAAUCGAGGAUAUACAUGAGGAUCACCCAUGUGUGGCCAUUUGGUGUGGUCGUCAGGUAGAAGGCGAUUACA | – | – | 0.16 | 0.0156
GGUACUCAAAGAGUACUUGGUCGAACAUGAGGAUCACCCAUGUAGGAUAUACGAAGCAAGAAGUAGUAGAAGGACGUGUGCAGC | – | – | 0.0124 | 0.0121
GUAGCAUACCGAGGAUAUUCAUAUCGUAAUCGAACAUGAGGAUCACCCAUGUGGCGAAAGCCUUGGGAGAAGGCGGAAUGCUAC | 0.36 | 0.0259 | – | –

From the EternaBench riboswitch data
